Screen size: about 360,000 compounds; about 950 (0.26%) were called active.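 Rule for the calls: active = inhibition above a per-plate limit, mean inhibition of low control wells plus 3 SD (cut at about 25% in these data); inactive = the rest.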 For the sample, actives were picked, then their nearest neighbours and some compounds at random.
What follows are compounds tested against ADP-ribosylation factor GTPase-activating protein 1 (Rattus norvegicus) (UniProt Q62848) (assay: blockers of ARFGAP1-stimulated ARF1 GTP hydrolysis – biochemical, fluorescence polarization, GDP tracer, primary screen (AID 651572;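 note: 0% = DMSO wells with enzyme and 100% = wells lacking Arfgap1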)). Details: GDP FP detection, at 16.5 µM, active compounds read high.
Chain of ADP-ribosylation factor GTPase-activating protein 1 (Rattus norvegicus) (Q62848 1-136 limits assumed): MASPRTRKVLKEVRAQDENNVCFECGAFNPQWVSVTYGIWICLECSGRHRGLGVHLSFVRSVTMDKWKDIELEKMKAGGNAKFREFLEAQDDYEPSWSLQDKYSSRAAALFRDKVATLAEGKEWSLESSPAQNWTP
Summary of the method: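 Material: rat Arfgap1 catalytic domain, aa 1-136; also added: human ARF1(Δ1-17)-GTP substrate; compound dosing: one concentration, 16.5 µM, DMSO 1.26%; incubation: GTP hydrolysis reaction 2 h at 25 °C; measured by: Tracer-displacement fluorescence polarization with EDTA stop, 620/688 nm; evaluation: % inhibition from polarization; repeats: one replicate per compound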
In the case of Cc1ccc(C)c(CN2CCC(CNC(=O)C3CCCN(c4ncnc5c4nc4n5CCCCC4)C3)CC2)c1 (stereo unspecified), the inhibition is reported as 1.05% (inactive).
CC(C)[C@@H](C)/C=C/[C@@H](C)[C@H]1CC[C@@H]2[C@]1(C)CCC1[C@]23C=C[C@]2(C[C@@H](O)CC[C@]12C)N(c1ccc([N+](=O)[O-])cn1)O3 (stereo partly specified) was tested, and the inhibition was 2.09% (inactive).
With CN(CC(=O)Nc1cccc(F)c1)C(=O)CC1CCCC1 the inhibition was -2.56% (inactive).
With COC(=O)c1c(-c2ccc(OC)cc2)c2c(c3c4ccccc4n(S(=O)(=O)c4ccc(C)cc4)c13)C(=O)N(C)C2 the inhibition was 2.2% (inactive).
For O=C(NS(=O)(=O)c1cccs1)[C@H]1O[C@@H](n2ccc(=O)[nH]c2=O)[C@H](O)[C@@H]1O, the inhibition was 1.8% (inactive).
In the case of CCCCCCCCN1C(=O)[C@@H](CC(=O)NCc2ccccc2)C[C@@]2(C(=O)OC)C1=C[C@H](C(C)(C)C)O[C@@H]2C, the inhibition is reported as 1.82% (inactive).
For O=C(C(=O)N1CCC(CNS(=O)(=O)Cc2ccccc2)CC1)c1cc2ccccc2o1, the inhibition was 10.3% (inactive).
With COc1cccc(CNc2nc(NCc3cccs3)nc3ccsc23)c1 the inhibition was 2.65% (inactive).
COc1cccc(CNC(=O)[C@H]2CCCN2C(=O)[C@H]2CCCN2C(=O)c2cc(F)cc(F)c2)c1 was tested, and the inhibition was 9.87% (inactive).
C=CCSc1nnc(N2C(=O)C(O)=C(C(=O)c3ccco3)C2c2ccc(F)cc2)s1 (stereo unspecified) was tested, and the inhibition was -2.87% (inactive).
With COc1cccc(NC(=O)N(C)C[C@@H]2OCc3cn(nn3)CCCC(=O)N([C@@H](C)CO)C[C@H]2C)c1 the inhibition was 2.11% (inactive).
O=S(=O)(c1cccs1)N1CCCc2nc(-c3ccc(Br)cc3)ccc21 was tested, and the inhibition was -3.29% (inactive).
With COC(=O)[C@]12C[C@H](CC(=O)NCCC(C)C)C(=O)N(CCc3ccc(OC)c(OC)c3)C1=C[C@H](C(C)(C)C)O[C@@H]2C the inhibition was 6.73% (inactive).
With COc1ccc(C(N)c2csc(NC(=O)Nc3cccc(C(F)(F)F)c3)n2)cc1 (stereo unspecified) the inhibition was 26.1% (active).
With CCOC(=O)C1=C(C(=O)OCC)C2N(Cc3ccc(C#N)cc3)c3ccccc3[C@@]23C[C@@H](C(=O)OC)N(S(=O)(=O)c2ccc(F)cc2)C3=N1 (stereo partly specified) the inhibition was 6.03% (inactive).
With Clc1cccc2c1C1CC2CCN1Cc1ccccc1 (stereo unspecified) the inhibition was 1.92% (inactive).
In the case of COc1ccc(CCNC(=O)CCC(=O)NC2CCCCC2)cc1OC, the inhibition is reported as 9.15% (inactive).
With COCCNc1cc(-c2ccccc2)nc2cc(-c3cccc(F)c3)nn12 the inhibition was 26.4% (active).
In the case of Nc1ccc(S(=O)(=O)Nc2nccc(/C=C/c3ccc(Br)s3)n2)cc1, the inhibition is reported as 33.6% (active).
With O=C(NCc1ccccc1)[C@@H]1CCCN1C(=O)[C@H]1CCCN1C(=O)c1cccc(Cl)c1 the inhibition was 9.96% (inactive).
For COc1ccc(CNC(=O)C(C)NCc2ccccc2Cl)cc1 (stereo unspecified), the inhibition was -1.63% (inactive).
In the case of C[C@@H](CN1C2=NC[C@@H](Cc3ccccc3)N2C[C@H]1Cc1ccc(O)cc1)NC(=O)CCC1CCCCC1, the inhibition is reported as 6.99% (inactive).
For CCOC(=O)c1ccc(NC(=O)c2c(N)n(C)c(=O)[nH]c2=O)cc1, the inhibition was 11% (inactive).
For COc1ccc(CNC(=O)C2CCN(C(=O)c3ccccc3)CC2)cc1, the inhibition was -4.15% (inactive).
With O=S1(=O)c2c(cccc2N2CCCC2)O[C@H](COCc2ccccc2)CN1C1CC1 the inhibition was -15.6% (inactive).
With COc1cccc(CNc2ncc(-c3ccccc3)n2C)c1 the inhibition was -4.8% (inactive).
In the case of O=C(O)CCn1c(SCc2cc(=O)n3ccccc3n2)nc2ccsc2c1=O, the inhibition is reported as 9.88% (inactive).
In the case of COC(=O)Cc1nnn2c1[C@H](C)[C@H](c1ccccc1[N+](=O)[O-])OCC2, the inhibition is reported as 4.46% (inactive).
CC1(C)Cc2nc3sc4c(SCC(=O)NC(c5ccccc5)c5ccccc5)ncnc4c3cc2CO1 was tested, and the inhibition was -6.88% (inactive).
For COc1ccc(C(CNC(=O)c2ccc(S(=O)(=O)Nc3ccccc3C)cc2)N2CCOCC2)cc1 (stereo unspecified), the inhibition was -2.87% (inactive).
CC1CCN(C(=O)c2ncn3c2C(=O)N[C@@H](C)C3)CC1 was tested, and the inhibition was 5.31% (inactive).
For COC(=O)[C@]1(Cc2ccccc2)NC=C(C(=O)c2ccccc2)[C@@H]1c1cccc(OC)c1, the inhibition was 1.68% (inactive).
For COc1cccc(CNC(=O)[C@H]2CCCN2C(=O)[C@H]2CCCN2C(=O)c2ccc(F)cc2)c1, the inhibition was 2.29% (inactive).
In the case of Cc1ccc(-n2ncc3c2ncn2nc(-c4ccco4)nc32)c(C)c1, the inhibition is reported as 44.3% (active).
In the case of O=C(CN1CCN(c2ccc(Cl)cc2)CC1)NCc1cccs1, the inhibition is reported as -5.05% (inactive).
With O=C1Nc2ccccc2C1=NN=Cc1ccco1 the inhibition was 18.3% (inactive).
With O=S1(=O)c2c(cccc2N2CCCCC2)O[C@H](COCc2ccccc2)CN1C1CC1 the inhibition was 0.4% (inactive).
In the case of Nc1ncnc2c1ncn2C1OC(CO)CC1O (stereo unspecified), the inhibition is reported as 3.3% (inactive).
In the case of O=C(CN1CCN(c2ccccn2)CC1)NCc1cccs1, the inhibition is reported as 19.2% (inactive).
With COC(=O)c1ccc(CN2C(=O)[C@]3(OCCC=C[C@H]3C)c3c(Br)cccc32)cc1 the inhibition was 13.2% (inactive).
Cc1cc2c(nc1C)CCCN2C was tested, and the inhibition was -0.08% (inactive).
With O=C(NCc1ccccc1)[C@@H]1CCCN1C(=O)[C@@H](NS(=O)(=O)c1ccc(F)cc1F)C1CCCCC1 the inhibition was 2.51% (inactive).
In the case of Cc1ccc2nc(SCC(=O)Nc3cccc4ccccc34)nc(=O)n2c1, the inhibition is reported as 8.63% (inactive).
With CCOC(=O)c1ccc(Nc2cc3ccccc3c(=O)[nH]2)cc1 the inhibition was 25.9% (active).
S=C(NCc1cccs1)Nc1ccc(Cl)cc1 was tested, and the inhibition was 28.2% (active).
In the case of CN(C)C(=O)N1CCN(C(=O)[C@@H](Cc2ccccc2)NC(=O)[C@H]2O[C@@H](n3ccc(N)nc3=O)[C@H](O)[C@@H]2O)CC1, the inhibition is reported as 5.01% (inactive).
For COCCCNc1ccn2nc(-c3ccc(CC(C)C)cc3)cc2n1, the inhibition was 12.8% (inactive).
For COc1ccc(/C=C/C(=O)OCC(=O)NC2CCCCCC2)cc1OC, the inhibition was -8.52% (inactive).
With CC(C)CNc1cccc2c1S(=O)(=O)N[C@H](CC(C)C)CO2 the inhibition was 2.08% (inactive).
In the case of CN(C)CCNC(=O)c1cccc(-c2cnc3c(NC=O)cc(-c4cccc(C(F)(F)F)c4)cn23)c1, the inhibition is reported as 5.54% (inactive).
For CCn1c(SCc2cc(=O)n3ccsc3n2)nc2ccccc21, the inhibition was 26.2% (active).
C=CCN=C1NC(c2cccc(C(F)(F)F)c2)C(C(=O)OC)=C(C)N1C (stereo unspecified) was tested, and the inhibition was -13.8% (inactive).
Cn1c(=O)[nH]c(=O)c2c1nc(N1CCN(C(c3ccccc3)c3ccccc3)CC1)n2CCO was tested, and the inhibition was -3.12% (inactive).
O=C(O)CSCc1ccc(C(=O)O)o1 was tested, and the inhibition was 25.2% (active).
For Cc1ccc(N)cc1CN1CCN(c2ncc(Cc3ccccc3)cn2)CC1, the inhibition was -5.78% (inactive).
With O=C(Nc1c(Cl)c(C2CC2)nn1-c1ccccc1)C(Cl)(Cl)Cl the inhibition was 1.34% (inactive).
CCn1c(SCC(=O)N2CCCC2=O)nc2ccccc21 was tested, and the inhibition was -1.54% (inactive).
For COC(=O)C1=C(C)N(Cc2ccccc2C(F)(F)F)C(=NCc2ccc(OC)cc2)NC1c1cccc(C(F)(F)F)c1 (stereo unspecified), the inhibition was 10.9% (inactive).
In the case of O=C1[C@@H](c2ccccc2)[C@@H](c2ccccc2)N1c1ccccc1, the inhibition is reported as -3.37% (inactive).
For O=C(NCCCN1CCOCC1)c1cnn2c(-c3ccccc3)cc(-c3ccccc3)nc12, the inhibition was -2.5% (inactive).
Fc1ccc(-c2ccc(-c3nn4c(-c5ccco5)nnc4s3)o2)cc1 was tested, and the inhibition was 3.63% (inactive).
In the case of CC(C)c1ccc(/C=C/C(=O)NCCCN2CCOCC2)cc1, the inhibition is reported as -5.51% (inactive).
In the case of Cc1cc(NCCc2c[nH]c3ccccc23)ccc1Oc1cccnc1, the inhibition is reported as 4.98% (inactive).
For CCc1c(-c2ccccc2OC)ncn1CCc1ccccc1OC, the inhibition was 2.34% (inactive).
With COC(=O)C1=C(C)N(Cc2ccccc2C(F)(F)F)C(=NCC2CC2)NC1c1cccc(Cl)c1 (stereo unspecified) the inhibition was -11.5% (inactive).
For C=CCN1C(=O)N(Cc2ccccc2)c2ccccc2S1(=O)=O, the inhibition was -1.51% (inactive).
With Cn1c(=O)[nH]c(=O)c2c1nc(N1CCN(CCO)CC1)n2CCSc1nc2ccccc2s1 the inhibition was 38.1% (active).
For COc1ccc(NC(=O)CSc2nc(N)c(-c3ccccc3)c(=O)[nH]2)cc1, the inhibition was 5.45% (inactive).
With CC1CCc2[nH]c3ccc(C(=O)N(C)CC(=O)Nc4cccc(F)c4)cc3c2C1 (stereo unspecified) the inhibition was 28% (active).
For C[C@@H]1CN([C@H](C)CO)C(=O)CCCn2cc(nn2)CO[C@H]1CN(C)C(=O)Nc1ccc(N2CCCCC2)cc1, the inhibition was -7.3% (inactive).
In the case of COc1ccc(-c2csc(Nc3ccc(O)cc3)n2)cc1, the inhibition is reported as 24.8% (active).
With CCOC(=O)N1CCN(C(=O)C[C@H]2C[C@@]3(C(=O)OC)C(=C[C@H](C4CCCC4)O[C@@H]3C)N(Cc3ccccc3)C2=O)CC1 the inhibition was -0.91% (inactive).
With CCOC(=O)CNC(=O)N(C)[C@H]1C[C@H]2c3[nH]c4c(-c5ccc6c(c5)OCO6)cccc4c3CCN2C(=O)[C@H]1[C@H](C)O the inhibition was -1.05% (inactive).
With COc1ccc(NC(=O)c2ccc(C#CC(C)(C)O)cc2)cc1 the inhibition was -7.91% (inactive).
In the case of C#CCN([C@@H](C)C(=O)OCC)S(=O)(=O)c1ccc(Br)cc1F, the inhibition is reported as -5.91% (inactive).
In the case of CCN1C(=O)N[C@@H]2C[C@H](C(=O)N3CCCC3)[C@H](C)[C@H](c3ccccc3)C[C@@H]21, the inhibition is reported as -0.64% (inactive).

— PubChem BioAssay AID651572 (The Scripps Research Institute Molecular Screening Center, 2012)
